Screens as filed in PubChem.
MITF act = activators of MITF-driven TRPM1 promoter activity in SK-MEL-5 cells; hit rate 0.75% among 300,000; AID 588334; SK-MEL-5 TRPM1-promoter luciferase, 24 h; % of positive control, neutral wells = 0; activation, % at 12.5 µM;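 active = mean activation of at least 80% with every replicate also reaching 80%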
SR-BI uptake up = enhances SR-BI lipid uptake from DiI-HDL; activation, % at 12.5 µM; CHO ldlA[mSR-BI] cells, DiI-HDL uptake fluorescence, 3 h; 100 = double the neutral-control signal; hit rate 0.096% among 320,000;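 active = mean replicate activation of at least 60% and every replicate at or above 60%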
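Assay system: CHO ldlA[mSR-BI] cells, LDL receptor-null, SR-BI overexpressing; medium: Ham's F12 with 0.5% BSA, HEPES 25 mM, pH 7.4; also added: DiI-HDL 10 µg/mL; timing: 3 h uptake period with compound, 37 °C; signal: DiI fluorescence, bottom read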
Wnt act = Wnt/beta-catenin pathway activation | Wnt/beta-catenin reporter cell assay, activator, plate reader | activation, % at 9.35 µM | hit rate 1.2% among 300,000 | AID 743398; in the data active = activation above about 30%, passing the limit was not always enough
SR-BI DiI inh = mouse SR-BI HDL lipid transfer inhibition; Q61009; ldlA[mSR-BI] CHO cells, DiI-HDL uptake fluorescence, 3 h; inhibition, % at 12.5 µM; hit rate 0.96% among 320,000;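 active = mean replicate inhibition of at least 70% and a set share of replicates each scoring 70 or more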
Target sequence (Q61009 whole entry, looked up): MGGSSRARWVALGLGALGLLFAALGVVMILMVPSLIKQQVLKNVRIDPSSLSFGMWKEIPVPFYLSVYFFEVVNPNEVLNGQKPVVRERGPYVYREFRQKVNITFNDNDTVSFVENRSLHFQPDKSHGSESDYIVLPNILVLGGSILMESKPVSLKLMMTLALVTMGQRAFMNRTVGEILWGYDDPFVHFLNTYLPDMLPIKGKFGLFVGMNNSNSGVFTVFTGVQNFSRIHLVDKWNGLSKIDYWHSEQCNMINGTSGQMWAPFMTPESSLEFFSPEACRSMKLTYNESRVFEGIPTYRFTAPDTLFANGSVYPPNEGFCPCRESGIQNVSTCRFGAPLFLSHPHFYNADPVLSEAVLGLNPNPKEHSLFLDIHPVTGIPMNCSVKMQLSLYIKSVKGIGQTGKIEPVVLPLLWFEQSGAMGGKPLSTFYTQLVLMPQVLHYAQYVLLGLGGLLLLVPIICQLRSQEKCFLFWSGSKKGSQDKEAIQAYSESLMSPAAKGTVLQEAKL
HSF1 activator = increases HSF-1 driven luciferase reporter signal | NIH3T3-HGL HSF-1 luciferase reporter, MG132, 8 h; 100% = twice DMSO control signal | activation, % at 9 µM | hit rate 1.7% among 300,000;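 active = mean replicate activation of at least 50% with a set share of replicates each reaching 50%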
Of the large screens only hits and unclear results are named; the others gave an inactive call. Shown are actives, neighbours in structure and some others; about 3.6% of the full set was active somewhere.

COC(=O)[C@]12C[C@H](CC(=O)NCc3ccccc3)C(=O)N(Cc3ccccc3)C1=C[C@H](C1CCCC1)O[C@@H]2C	none (no result: MITF act, SR-BI uptake up, SR-BI DiI inh, HSF1 activator)
COc1ccc2nc(C)cc(N/N=C/c3cccc(OC)c3O)c2c1	none (no result: MITF act)
Cc1ccsc1C(=O)OCC(=O)N1CCc2ccccc2C1	MITF act 92
O=C(NNC(=O)c1ccccc1O)c1ccc(Cl)cc1	SR-BI DiI inh 88 (no result: MITF act)
Cc1nc(CN2C(=O)C3(CCC3)ON=C2c2cccc(Cl)c2)cs1	none (no result: MITF act, SR-BI uptake up, SR-BI DiI inh, HSF1 activator)
O=C(Nc1ccccc1Cl)c1cc(=O)c2ccccc2o1	none (no result: MITF act)
CCCC(c1nnnn1CC(=O)OCC)N(Cc1cc2c(C)cc(C)cc2[nH]c1=O)C1CCCC1 (configuration not stated)	HSF1 activator 92 (no result: Wnt act)
Cc1ccc(NC(=S)NC(=O)c2cccs2)cc1F	MITF act 93 (no result: HSF1 activator)
COc1cc(OC)nc(Nc2nc(C(N)Cc3ccc(Cl)cc3)cs2)n1 (configuration not stated)	none (no result: MITF act, SR-BI uptake up, SR-BI DiI inh, HSF1 activator)
COc1ccc2ccccc2c1/C=N/NC(=O)c1cccc([N+](=O)[O-])c1	SR-BI DiI inh 86
COC(=O)CC1N(S(=O)(=O)c2ccc(C)cc2)c2ccccc2C1(C(=O)OC)C(=O)OC (configuration not stated)	none (no result: MITF act, SR-BI uptake up, SR-BI DiI inh, HSF1 activator)
CCn1cc(S(=O)(=O)CC(=O)Nc2ccc3c(c2)OCO3)c2ccccc21	Wnt act 34.8 (no result: MITF act)
CCSc1nnc(NC(=O)c2cccnc2Cl)s1	HSF1 activator 55.1 (no result: MITF act)
CCc1ccc(-c2nc(CN3CCCC(C(=O)NCCc4ccc(OC)c(OC)c4)C3)c(C)o2)cc1 (configuration not stated)	none
Cc1cc(C(=O)N2CCC2(C)C(=O)NCc2cccc3ccccc23)nn1C (configuration not stated)	none (no result: MITF act, SR-BI uptake up, SR-BI DiI inh, HSF1 activator)
O=C(c1ccco1)N1CCCN(Cc2cn[nH]c2-c2ccc(-c3ccccc3)cc2)CC1	HSF1 activator 76
CC(C)c1ccc(NC(=O)c2ccccc2NC(=O)C2CCCCC2C(=O)O)cc1 (configuration not stated)	Wnt act 35
Cc1cccc(CN2CCN(C3CN(CCc4ccccc4)S(=O)(=O)C3)CC2)c1 (configuration not stated)	none (no result: MITF act, SR-BI uptake up, SR-BI DiI inh, HSF1 activator)
COC(=O)c1cc2c(c3c4ccccc4n(S(=O)(=O)c4ccc(OC)cc4)c13)C(=O)N(Cc1ccc(N(C)C)cc1)C2	none (no result: MITF act, SR-BI uptake up, SR-BI DiI inh, HSF1 activator)
COc1ccc(C)c2sc(NC(=O)c3cccc(N4C(=O)CCC4=O)c3)nc12	none
COc1ccc(O)c(C(=O)CC(=O)c2ccc(F)cc2)c1	none (no result: Wnt act)
Cc1ccc(C)c(OCc2cc(C(=O)N3CCN(c4ccccc4)CC3)no2)c1	HSF1 activator 55.6
O=C(NCC1CCCO1)c1cc(-c2ccccc2)on1 (configuration not stated)	none (no result: Wnt act)
Cc1ccc(CNC(=O)c2ccc([N+](=O)[O-])o2)cc1	HSF1 activator 61
CN1C(=O)[C@@](O)(c2cn(C)c3ccccc23)c2cc(Br)ccc21	none (no result: MITF act, SR-BI uptake up, SR-BI DiI inh, HSF1 activator)
Cn1cc([N+](=O)[O-])c(C(=O)Nc2nc(-c3ccc(Cl)cc3)cs2)n1	HSF1 activator 140
CCCCNC(=O)c1ccc2nc(CC)c(N(CC)CCOC)n2c1	none (no result: MITF act, SR-BI uptake up, SR-BI DiI inh, HSF1 activator)
Cc1ccc2nc(-c3ccc4c(c3)NC(=O)CO4)cn2c1	HSF1 activator 64 (no result: SR-BI uptake up, SR-BI DiI inh)
O=C(NNC(=S)Nc1ccc(Br)cc1)c1cccnc1	none
COC(=O)c1cc2c(c3c4ccccc4n(S(=O)(=O)c4ccc(OC)cc4)c13)C(=O)N(Cc1ccco1)C2	none (no result: MITF act, SR-BI uptake up, SR-BI DiI inh, HSF1 activator)
CCn1nnnc1SCC(=O)N(C)C1CCS(=O)(=O)C1 (configuration not stated)	none (no result: HSF1 activator)
COc1cc(C2C(C#N)=C(N)Oc3c2oc(CO)cc3=O)cc(OC)c1OC (configuration not stated)	none (no result: MITF act)
Cc1ccc(C(=O)/C=C/c2ccccc2[N+](=O)[O-])cc1	Wnt act 50, HSF1 activator 135
Cc1ccc2nc(-c3ccc(NC(=O)C(C)N4C(=O)c5ccccc5C4=O)cc3)sc2c1 (configuration not stated)	none (no result: Wnt act)
COC(=O)C(CC(=O)c1ccccc1)CC(=O)c1ccccc1	none (no result: SR-BI uptake up, SR-BI DiI inh)
CCc1ccc(NC(=O)c2cc(C(C)C)on2)cc1	none (no result: Wnt act)
C=CCn1c(C)cc(-c2csc(NC(=O)C3=COCCO3)n2)c1C	MITF act 120
O=C(/C=C/c1ccc(O)cc1)c1ccc(NC2=C(N3CCCCC3)C(=O)c3ccccc3C2=O)cc1	SR-BI DiI inh 90
N#CCc1ccc(OC(=O)c2cccnc2Cl)cc1	Wnt act 39
O=[N+]([O-])/C=C\c1ccc(N2CCOCC2)cc1	none (no result: SR-BI uptake up, SR-BI DiI inh)
O=C(Nc1cccnc1Cl)c1cc2ccccc2o1	Wnt act 49
COC(=O)C1=NN(C(=O)c2cccc(Br)c2)C(O)(c2ccc(Cl)cc2)C1 (configuration not stated)	HSF1 activator 183
Cc1cc(O)c2c(c1O)C(=O)[C@]13C(=C2O)C(=O)[C@@H]2[C@@H](O)[C@H]1[C@@H]1[C@H](O)[C@H]3C(=O)C3=C(O)c4c(O)cc(C)c(O)c4C(=O)[C@]312	SR-BI DiI inh 94.9 (no result: Wnt act, HSF1 activator)
COc1ccc2nc(N3C(=O)CNC3=S)sc2c1	Wnt act 54 (no result: MITF act)
CC(=O)c1c(C)[nH]c(C(=O)Nc2ccc(Cl)c(S(=O)(=O)N3CCOCC3)c2)c1C	SR-BI DiI inh 79
CCCCC(=O)N(C)c1c(C)nc2ccc(C(=O)NCCN(C)C)cn12	none (no result: MITF act, SR-BI uptake up, SR-BI DiI inh, HSF1 activator)
COc1cccc(-c2cc(C(=O)N3CCCCCC3)no2)c1	Wnt act 41 (no result: MITF act)
CCC(C)c1ccc(NC(=O)Nc2cccnc2)cc1 (configuration not stated)	MITF act 111
COc1ccccc1C(=O)COC(=O)c1cc([N+](=O)[O-])ccc1N1CCOCC1	SR-BI DiI inh 85.1
Cc1cc(C)n(-c2cc(=O)n(C)c(=O)n2C)n1	HSF1 activator 67 (no result: Wnt act)
Cc1c(C(=O)N2CCCCC2)sc(NC(=O)C(C)C)c1C#N	none
O=C(NCc1ccco1)Nc1ccc(Br)cc1Cl	MITF act 91 (no result: SR-BI uptake up, Wnt act, SR-BI DiI inh)
O=C(Nc1ccccc1O)c1cc2cc(Br)ccc2oc1=O	MITF act 100.5, Wnt act inconclusive
COc1ccccc1OCc1cc(C(=O)N2CCN(C)C(c3ccccc3)C2)no1 (configuration not stated)	Wnt act 41
O=C(Nc1nc2ccc(C(=O)N3CCCCC3)cc2s1)C1CCCCC1	none
CCc1ccc(NC(=O)c2cccnc2)cc1	Wnt act 53
COc1cccc(CNCc2cccc(OC)c2O)c1O	none (no result: HSF1 activator)
Nc1ccc2cc3[nH]c4cc(N)ccc4c3nc2c1	none (no result: HSF1 activator)
CC(OC(=O)C1=Cc2ccccc2OC1)C(=O)NCC1CCCO1 (configuration not stated)	none (no result: HSF1 activator)
CN1CCc2nc(SCc3ccc(Cl)cc3)c(C#N)c(-c3cccs3)c2C1	HSF1 activator 190 (no result: MITF act, SR-BI uptake up, SR-BI DiI inh)
CCc1c(-c2ccc(Br)cc2)ncn1CCc1ccccc1OC	none (no result: MITF act, SR-BI uptake up, SR-BI DiI inh, HSF1 activator)
CN(C)/N=C/C=C1\CC/C(=C\c2ccc(Br)cc2)C1=O	none
CC1(CCc2ccccc2)NC(=O)NC1=O (configuration not stated)	none (no result: HSF1 activator)
CN(C)c1ccc2nc3ccc(=[N+](C)C)cc-3sc2c1	none
COc1ccc(NC(=O)c2cc(C3CCCCN3S(=O)(=O)c3ccccc3)on2)c(C)c1 (configuration not stated)	none (no result: MITF act, SR-BI uptake up, SR-BI DiI inh, HSF1 activator)
CC(C)c1ccc(NC(=O)c2cc(Br)ccc2Br)cc1	none
CC(=NNC(=O)c1ccncc1)c1cc(Cl)ccc1Cl	none (no result: HSF1 activator)
